# Experimental data: ChEMBL document CHEMBL1255404, “Spread of OXA-48-encoding plasmid in Turkey and beyond” (2010)
# What was measured:
# Format in all cases: functional
# Klebsiella pneumoniae [1] = assay: Antimicrobial activity against Klebsiella pneumoniae isolate KpL expressing beta-lactamase OXA-48 by Etest method
# Klebsiella pneumoniae [2] = assay: Antimicrobial activity against Klebsiella pneumoniae isolate Kp11978 expressing beta-lactamase OXA-48, SHV-2a and TEM-1 by Etest method
# Escherichia coli [3] = assay: Antimicrobial activity against Escherichia coli isolate J53 harboring pA-1 containing beta-lactamase OXA-48 located within transposon Tn1999 by Etest method
# Outline: (§1)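 β-Lactam MICs read with Etest strips. Strains are E. coli J53 recipient and J53 transconjugants carrying OXA-48-positive plasmids recovered from clinical enterobacterial isolates.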
# Klebsiella pneumoniae [4] = assay: Antimicrobial activity against Klebsiella pneumoniae isolate KpB expressing OXA-48 and CTX-M-15 by Etest method
# Escherichia coli [5] = assay: Antimicrobial activity against Escherichia coli isolate J53 harboring pBb containing beta-lactamase OXA-48 located within transposon Tn1999.2 by Etest method; outline: as §1
# Klebsiella pneumoniae [6] = assay: Antimicrobial activity against Klebsiella pneumoniae isolate Kp3A expressing beta-lactamase OXA-48 by Etest method
# Outline: (§2)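 MICs of β-lactams read from Etest strips. The test organisms are carbapenem-resistant, OXA-48-positive clinical Enterobacteriaceae isolates recovered from Turkey, Lebanon, Egypt, France and Belgium.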
# Escherichia coli [7] = assay: Antimicrobial activity against Escherichia coli isolate J53 harboring p3A containing beta-lactamase OXA-48 located within transposon Tn1999 by Etest method; outline: as §1
# Klebsiella pneumoniae [8] = assay: Antimicrobial activity against Klebsiella pneumoniae isolate Kp4A expressing beta-lactamase OXA-48 and CTX-M-15 by Etest method
# Klebsiella pneumoniae [9] = assay: Antimicrobial activity against Klebsiella pneumoniae isolate Kp5A expressing beta-lactamase OXA-48 and SHV-5 by Etest method
# Klebsiella pneumoniae [10] = assay: Antimicrobial activity against Klebsiella pneumoniae isolate Kp6A expressing beta-lactamase OXA-48 and TEM-150 by Etest method
# Escherichia coli [11] = assay: Antimicrobial activity against Escherichia coli isolate J53 harboring p4A containing beta-lactamase OXA-48 located within transposon Tn1999 by Etest method; outline: as §1
# Escherichia coli [12] = assay: Antimicrobial activity against Escherichia coli isolate J53 harboring p5A containing beta-lactamase OXA-48 located within transposon Tn1999 by Etest method; outline: as §1
# Escherichia coli [13] = assay: Antimicrobial activity against Escherichia coli isolate J53 harboring p6A containing beta-lactamase OXA-48 located within transposon Tn1999 by Etest method; outline: as §1
# Klebsiella pneumoniae [14] = assay: Antimicrobial activity against Klebsiella pneumoniae isolate Kp7A expressing beta-lactamase OXA-48 by Etest method; outline: as §2
# Escherichia coli [15] = assay: Antimicrobial activity against Escherichia coli isolate J53 harboring p7A containing beta-lactamase OXA-48 located within transposon Tn1999 by Etest method; outline: as §1
# Klebsiella pneumoniae [16] = assay: Antimicrobial activity against Klebsiella pneumoniae isolate KpI-1 expressing beta-lactamase OXA-48 and CTX-M-15 by Etest method
# Klebsiella pneumoniae [17] = assay: Antimicrobial activity against Klebsiella pneumoniae isolate KpI-2 expressing beta-lactamase OXA-48 and CTX-M-15 by Etest method
# Escherichia coli [18] = assay: Antimicrobial activity against Escherichia coli isolate J53 harboring pI-1 containing beta-lactamase OXA-48 located within transposon Tn1999.2 by Etest method; outline: as §1
# Escherichia coli [19] = assay: Antimicrobial activity against Escherichia coli isolate J53 harboring pI-2 containing beta-lactamase OXA-48 located within transposon Tn1999.2 by Etest method; outline: as §1
# Klebsiella pneumoniae [20] = assay: Antimicrobial activity against Klebsiella pneumoniae isolate KpBIC expressing beta-lactamase OXA-48 by Etest method; outline: as §2
# Escherichia coli [21] = assay: Antimicrobial activity against Escherichia coli isolate TOP10 harboring pBIC containing beta-lactamase OXA-48 located within transposon Tn1999.2 by Etest method
# Outline: (§3)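 β-Lactam MICs read with Etest strips. Strains are E. coli TOP10 host and TOP10 transformants made with plasmid DNA extract when conjugation failed. Transformants were selected on LB agar with ticarcillin 50 μg/ml.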
# Klebsiella pneumoniae [22] = assay: Antimicrobial activity against Klebsiella pneumoniae isolate KpE expressing beta-lactamase OXA-48 and CTX-M-15 by Etest method
# Escherichia coli [23] = assay: Antimicrobial activity against Escherichia coli isolate J53 harboring pE containing beta-lactamase OXA-48 located within transposon Tn1999.2 by Etest method; outline: as §1
# Klebsiella pneumoniae [24] = assay: Antimicrobial activity against Klebsiella pneumoniae isolate KpBEL expressing beta-lactamase OXA-48 by Etest method; outline: as §2
# Escherichia coli [25] = assay: Antimicrobial activity against Escherichia coli isolate J53 harboring pBEL containing beta-lactamase OXA-48 located within transposon Tn1999.2 by Etest method; outline: as §1
# Escherichia coli [26] = assay: Antimicrobial activity against Escherichia coli isolate J53 harboring pL containing beta-lactamase OXA-48 located within transposon Tn1999.2 by Etest method; outline: as §1
# Providencia rettgeri = assay: Antimicrobial activity against Providencia rettgeri isolate expressing beta-lactamase OXA-48 and TEM-101 by Etest method
# Escherichia coli [27] = assay: Antimicrobial activity against Escherichia coli isolate TOP10 harboring pPR containing beta-lactamase and TEM-101 by Etest method; outline: as §3
# Enterobacter cloacae [28] = assay: Antimicrobial activity against Enterobacter cloacae isolate 1 expressing beta-lactamase OXA-48 and SHV-5 by Etest method
# Escherichia coli [29] = assay: Antimicrobial activity against Escherichia coli isolate J53 harboring pEnc1 containing beta-lactamase OXA-48 located within transposon Tn1999 by Etest method; outline: as §1
# Enterobacter cloacae [30] = assay: Antimicrobial activity against Enterobacter cloacae isolate 2 expressing beta-lactamase OXA-48 and SHV-5 by Etest method
# Escherichia coli [31] = assay: Antimicrobial activity against Escherichia coli isolate J53 harboring pEnc2 containing beta-lactamase OXA-48 located within transposon Tn1999 by Etest method; outline: as §1
# Citrobacter freundii = assay: Antimicrobial activity against Citrobacter freundii isolate expressing beta-lactamase OXA-48 by Etest method
# Escherichia coli [32] = assay: Antimicrobial activity against Escherichia coli isolate J53 harboring pCF containing beta-lactamase OXA-48 located within transposon Tn1999 by Etest method; outline: as §1
# Escherichia coli [33] = assay: Antimicrobial activity against Escherichia coli isolate A expressing beta-lactamase OXA-48 and TEM-150 by Etest method
# Escherichia coli [34] = assay: Antimicrobial activity against Escherichia coli isolate J53 harboring pEcA containing beta-lactamase OXA-48 located within transposon Tn1999.2 by Etest method; outline: as §1
# Escherichia coli [35] = assay: Antimicrobial activity against Escherichia coli isolate J53 by Etest method; outline: as §1
# Escherichia coli [36] = assay: Antimicrobial activity against Escherichia coli isolate TOP10 by Etest method; outline: as §3
SMILES,MIC (Klebsiella pneumoniae [1]) [mg/L],MIC (Klebsiella pneumoniae [4]) [mg/L],MIC (Escherichia coli [5]) [mg/L],MIC (Klebsiella pneumoniae [6]) [mg/L],MIC (Escherichia coli [7]) [mg/L],MIC (Escherichia coli [11]) [mg/L],MIC (Escherichia coli [12]) [mg/L],MIC (Escherichia coli [13]) [mg/L],MIC (Klebsiella pneumoniae [14]) [mg/L],MIC (Escherichia coli [15]) [mg/L],MIC (Escherichia coli [18]) [mg/L],MIC (Escherichia coli [19]) [mg/L],MIC (Klebsiella pneumoniae [20]) [mg/L],MIC (Escherichia coli [21]) [mg/L],MIC (Escherichia coli [23]) [mg/L],MIC (Klebsiella pneumoniae [24]) [mg/L],MIC (Escherichia coli [25]) [mg/L],MIC (Escherichia coli [26]) [mg/L],MIC (Escherichia coli [32]) [mg/L],MIC (Escherichia coli [34]) [mg/L],further results
CO[C@@]1(NC(=O)Cc2cccs2)C(=O)N2C(C(=O)O)=C(COC(N)=O)CS[C@@H]21 [CEFOXITIN],8,128,4,2,2,2,2,2,128,2,2,2,128,2,2,2,2,2,2,2,MIC (Klebsiella pneumoniae [2]): 128 mg/L; MIC (Escherichia coli [3]): 2 mg/L; MIC (Klebsiella pneumoniae [8]): 128 mg/L; MIC (Klebsiella pneumoniae [9]): 128 mg/L; MIC (Klebsiella pneumoniae [10]): 128 mg/L; MIC (Klebsiella pneumoniae [16]): 128 mg/L; MIC (Klebsiella pneumoniae [17]): 128 mg/L; MIC (Klebsiella pneumoniae [22]): 128 mg/L; MIC (Providencia rettgeri): 128 mg/L; MIC (Escherichia coli [27]): 4 mg/L; MIC (Enterobacter cloacae [28]): > 512 mg/L; MIC (Escherichia coli [29]): 2 mg/L; MIC (Enterobacter cloacae [30]): 512 mg/L; MIC (Escherichia coli [31]): 2 mg/L; MIC (Citrobacter freundii): 128 mg/L; MIC (Escherichia coli [33]): 128 mg/L; MIC (Escherichia coli [35]): 2 mg/L; MIC (Escherichia coli [36]): 4 mg/L
C[C@H]1[C@H](NC(=O)/C(=N\OC(C)(C)C(=O)O)c2csc(N)n2)C(=O)N1S(=O)(=O)O [AZTREONAM],0.06,,< 0.12,0.06,0.06,0.06,0.06,0.06,0.06,0.06,0.06,0.06,0.06,,0.06,0.06,0.06,0.06,0.06,0.06,MIC (Escherichia coli [27]): 0.06 mg/L; MIC (Escherichia coli [29]): 0.06 mg/L; MIC (Escherichia coli [31]): 0.06 mg/L
C[C@@H](O)[C@H]1C(=O)N2C(C(=O)O)=C(SCCNC=N)C[C@H]12 [IMIPENEM ANHYDROUS],> 16,16,0.5,> 32,0.75,0.38,0.38,0.38,> 32,0.75,0.5,0.5,0.5,0.5,2,0.75,0.75,4,0.75,0.75,MIC (Klebsiella pneumoniae [2]): 64 mg/L; MIC (Escherichia coli [3]): 2 mg/L; MIC (Klebsiella pneumoniae [8]): > 32 mg/L; MIC (Klebsiella pneumoniae [9]): > 32 mg/L; MIC (Klebsiella pneumoniae [10]): > 32 mg/L; MIC (Klebsiella pneumoniae [16]): 24 mg/L; MIC (Klebsiella pneumoniae [17]): 24 mg/L; MIC (Klebsiella pneumoniae [22]): 2 mg/L; MIC (Providencia rettgeri): > 32 mg/L; MIC (Enterobacter cloacae [28]): 0.5 mg/L; MIC (Escherichia coli [29]): 0.5 mg/L; MIC (Enterobacter cloacae [30]): 0.75 mg/L; MIC (Escherichia coli [31]): 0.75 mg/L; MIC (Citrobacter freundii): > 32 mg/L; MIC (Escherichia coli [33]): 24 mg/L
CO/N=C(\C(=O)N[C@@H]1C(=O)N2C(C(=O)[O-])=C(C[N+]3(C)CCCC3)CS[C@H]12)c1csc(N)n1,0.12,> 512,< 0.5,0.5,,0.12,0.12,0.12,0.5,0.5,0.12,0.12,0.5,0.5,0.12,0.12,0.12,0.06,0.12,0.12,MIC (Escherichia coli [27]): 0.5 mg/L; MIC (Escherichia coli [35]): 0.03 mg/L
C[C@@H](O)[C@H]1C(=O)N2C(C(=O)O)=C(S[C@@H]3CN[C@H](C(=O)N(C)C)C3)[C@H](C)[C@H]12 [MEROPENEM],,32,0.12,> 32,0.12,0.094,0.094,0.094,> 32,0.12,0.094,0.094,0.5,0.5,2,0.5,0.5,0.19,0.12,0.19,MIC (Klebsiella pneumoniae [2]): 64 mg/L; MIC (Escherichia coli [3]): 0.25 mg/L; MIC (Klebsiella pneumoniae [8]): > 32 mg/L; MIC (Klebsiella pneumoniae [9]): > 32 mg/L; MIC (Klebsiella pneumoniae [10]): > 32 mg/L; MIC (Klebsiella pneumoniae [22]): 2 mg/L; MIC (Providencia rettgeri): > 32 mg/L; MIC (Escherichia coli [27]): 0.25 mg/L; MIC (Enterobacter cloacae [28]): 0.5 mg/L; MIC (Escherichia coli [29]): 0.094 mg/L; MIC (Enterobacter cloacae [30]): 0.75 mg/L; MIC (Escherichia coli [31]): 0.12 mg/L; MIC (Citrobacter freundii): > 32 mg/L; MIC (Escherichia coli [33]): 24 mg/L; MIC (Escherichia coli [35]): 0.06 mg/L; MIC (Escherichia coli [36]): 0.06 mg/L
